Like-named read-outs stand apart in the source and are kept apart here.
Legend:
[1] = target: T1, Drosophila melanogaster HhC (Drosophila melanogaster, UniProt Q02936); conditions: read-out: KM as HhC substrate; cited from earlier work
T1 sequence (Q02936 258-471 limits assumed): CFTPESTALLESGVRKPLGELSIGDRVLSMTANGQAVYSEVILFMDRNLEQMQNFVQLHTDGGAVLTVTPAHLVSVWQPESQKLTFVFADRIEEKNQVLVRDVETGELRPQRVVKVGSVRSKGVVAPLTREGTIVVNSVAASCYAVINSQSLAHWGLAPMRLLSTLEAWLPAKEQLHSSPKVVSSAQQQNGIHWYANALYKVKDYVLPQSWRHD

HhC [2] = target: T2, HhC (Drosophila melanogaster, UniProt Q02936); assay type: binding; conditions: HhC 5 μM, tSP 10 μM, competitor 200 μM
T2 sequence (Q02936 258-471 limits assumed): T1 sequence (Q02936 258-471 limits assumed)
How it was run: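 HhC at 5 μM with diazirine-bearing sterol probe tSP and 50 μM azide-linked fluorophore. Saturating cholesterol or test compound added as competitor. UV photolysis. Labeling read by SDS-PAGE with fluorescent gel imaging. Coomassie stain for total HhC.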

[3] = target: T1, Drosophila melanogaster HhC; assay: Cholesterolysis kinetics; assay type: biochemical; conditions: C−H−Y
HhC [4] = target: T2, HhC; assay: MS/MS mapping of tSP binding site on HhC/tSP adduct; conditions: product form of HhC, preliminary MS/MS

SMILES	Km [1] [µM]	effect on active-site photolabeling of HhC by tSP (HhC [2])	kmax as HhC substrate ([3]; no inhibitor) [s⁻¹]	site of probe attachment on HhC (HhC [4])	difference in kmax/KM compared with cholesterol [3] [fold]	Km ([3]; read-out: KM as HhC substrate, no inhibitor) [µM]
CC(C)CCC[C@@H](C)[C@H]1CC[C@H]2[C@@H]3CC=C4C[C@@H](O)CC[C@]4(C)[C@H]3CC[C@]12C [cholesterol]	1.5	competitively blocks	0.0019	–	–	–
C#CCCCCOC(=O)CC[C@@H](C)[C@H]1CCC2C3CC4(N=N4)[C@H]4C[C@@H](O)CC[C@]4(C)C3CC[C@@]21C (stereo partly shown) [tSP]	–	–	0.0042	EQLHSSPK (HhC residues 174−181)	< 2	6.8

— publication PMC9382716 (Biochemistry, 2021)
